The results in this text go back to the EternaBench riboswitch data.

In the series the test system is MS2 coat protein. As to the kind of experiment: apparent Kd, MS2 coat protein; higher = weaker binding; RNA-MaP array; FMN 200 µM where present. In outline:
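Designs were transcribed by stalled E. coli RNA polymerase on Illumina sequencing-chip clusters. They were titrated with SNAP-549-labelled MS2 coat protein from 0.7 or 1.5 nM, doubling to 3 µM, in 100 mM Tris-HCl pH 7.5, 80 mM KCl, 4 mM MgCl2, BSA, DTT, yeast tRNA and Tween-20, without and then with constant ligand. The apparent Kd is the median of filtered per-cluster fits after normalisation of green signal to red-channel RNA signal and control-cluster median Fmax.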

Where [1] appears, read: designed as: ON switch for flavin mononucleotide, no ligand.
The mark [2] stands for this setting: ligand present: flavin mononucleotide, designed as: ON switch for flavin mononucleotide.
[3] abbreviates: designed as: OFF switch for flavin mononucleotide, no ligand.
Where [4] appears, read: ligand present: flavin mononucleotide, designed as: OFF switch for flavin mononucleotide.

By apparent Kd is commonly meant the concentration giving half-maximal binding under the conditions of the assay. As to “UCCACUGCUGAGAAGGGAUACGUCUGGUUCGCAUCAGGAUAUCGAUACAGUGCAGCAUGAGGACAUGAGGAUCACCCAUGUGUC”, the “apparent Kd” value stood at 21.6 nM under setting [1] and 19.3 nM under setting [2].

“UGGUACUAGGGAGGAUAUGGGAAGAUACAUGAGGAUCACCCAUGUUUAAGAAUGCGGAGAGGCAACUAGAAGGCCCUAGUACCU”: the “apparent Kd” value reads like this: under setting [1], 351 nM; under setting [2], 18.9 nM.

For the sequence “UUAUAUAGGUAGGAUAUCGAUUUUAAUUAUUUUCGAGAAGGGUCAACAUGAGGAUCACCCAUGUCAGCAUGUAU”, the “apparent Kd” value under setting [3] stood at 58.7 nM and the “apparent Kd” value under setting [4] is 49.1 nM.

In the case of “UUAUACGUUGAGGAUAUGCGACUUAGUAUAGUUGUAGAAGGCGAUACAUGAGGAUCACCCAUGUUUAUGGGCAU”, the “apparent Kd” value was determined as 220 nM under setting [3] and 300 nM under setting [4].

As to “UACAUUACUUAGAAGGGAUAUAUAUAAUUUUAGUCAGGAUAUAGAUACAGUACAACAUGAGGACAUGAGGAUCACCCAUGUAUU”, the “apparent Kd” value is, setting by setting: under setting [1], 29.8 nM; under setting [2], 20.8 nM.

Turning to “UGUCGGAGCAGAGGAUAUUACAUGAGGAUCACCCAUGUAUGAACCAAUAGCUGGCAACAGCAAUGUAAGAAGGCUGCUCCGACA”, the “apparent Kd” value by setting is: under setting [3], 12.8 nM; under setting [4], 168 nM.

“UGAUAGGACAGAGGAUAUACAGAUAGGAUCUACUAUCAAACAGUCCUGACAUGAGGAUCACCCAUGUAGAAGGCUGUCCUAUCU”: the “apparent Kd” value under setting [3] turned out to be 22.7 nM and the “apparent Kd” value under setting [4] amounted to 98.8 nM.

For “UGGUACUACGGAGGAUAUGGGAAGAUACAUGAGGAUCACCCAUGUUUAAGAAUGCCGAGAGGCAACUAGAAGGCCCUAGUACCU”, the “apparent Kd” value under setting [1] came out at 401 nM and the “apparent Kd” value under setting [2] is 25.2 nM.

For “CUUUUGUGAGGAUAUCAGUAGUAAAAUAAUAAAAUAACUACUGAGAAGGCACAUGAGGAUCACCCAUGUUCCUC”, the “apparent Kd” value runs as follows: under setting [3], 32.5 nM; under setting [4], 161 nM.

On to “GGAGCCAGCACCGAGGAUAUUCAUAUUAAAACAUGAGGAUCACCCAUGUAGGCCAGAAGGCCUUGGGAGAAGGCGGACUGGCUCG”, for which the “apparent Kd” value was 206 nM under setting [1] and 11.4 nM under setting [2].

Consider “UUUCGGCAUGUAGGAUAUGGAUCCGAUUAGGAUUUAGAAGGACAUGAGGAUCACCCAUGUGCAUUUAAUUGGUCAUUACCGUUU”, for which the “apparent Kd” value by setting is: under setting [3], 58.5 nM; under setting [4], 95.2 nM.

Turning to “GUAGCUAUCGGAGGAUAUUCAUACCGGAAACGGACAUGAGGAUCACCCAUGUGGCGAAAGCCUUGGGAGAAGGUCGAUAGCUAC”, the “apparent Kd” value is, setting by setting: under setting [1], 308 nM; under setting [2], 10.5 nM.

“GCCGGUUCAGUUAGGAUAUUCGACACACCUCUCUAGAAGAAGGAACAUGAGGAUCACCCAUGUGAUUCCUACCG”: the “apparent Kd” value amounted to 46.7 nM under setting [3] and 56.6 nM under setting [4].

As for “GGCUGCGUUGUGAAGGAUAUCCGCGUCUGGACAUGAGGAUCACCCAUGUAUGCUUGGAUCGUGCCGGAGAAGGUCACGGGUGAUU”, the “apparent Kd” value came out at 124 nM under setting [1] and 46 nM under setting [2].

As to “UUUUUGUGAGGAUAUCAGUAGUAAAAAAAUAAAAUUACUACUGAGAAGGCACAUGAGGAUCACCCAUGUUUUUC”, the “apparent Kd” value under setting [3] was determined as 38.2 nM and the “apparent Kd” value under setting [4] amounted to 117 nM.

As to “CUGAGCAAUGUAGGAUAUCGACUGGAAUACAGUCGAGAAGGACAUGAGGAUCACCCAUGUAAAUGAGUGAAUAAUAAAGCUCAG”, the “apparent Kd” value was 735 nM under setting [3] and 345 nM under setting [4].

Take “UCCUGGCAAGGAUAUACAUGAGGAUCACCCAUGUGGAGUCGAUGCUGAAUUCUAUUGUGUAGAAGGUGCCUUUC”: the “apparent Kd” value reads like this: under setting [3], 49.1 nM; under setting [4], 62.3 nM.

For “GCAGCCGAUGCAGGAUAUCAGCACGUGUAGUGCUGAGAAGGGCACAUGAGGAUCACCCAUGUGAUCAAUUAAUAUCGAUGCUGC”, the “apparent Kd” value reads like this: under setting [3], 6.56 nM; under setting [4], 14.3 nM.

As for “AAUAUGAGCUGGAAUAACCUAGAAACAUGAGGAUCACCCAUGUAGGAUAUCAGCACGAUAAGUGCUGAGAAGGACAACCAGCUC”, the “apparent Kd” value worked out at 14.3 nM under setting [3] and 15.2 nM under setting [4].

Regarding “UCGAAAAUGCAAGGAUAUCAAUUAUAGCAAAAUAAGACAUGAGGAUCACCCAUGUAAAUAUGGAGUGAGAAGGUGCAAUAAUUU”, the “apparent Kd” value under setting [1] stood at 413 nM and the “apparent Kd” value under setting [2] was 123 nM.

For the sequence “GACAUACAUGAGGAUCACCCAUGUUCAGACGGGCAAGGAUAUGUGUGGAAACCAUACUAUACAGAAGGUGUCUGUC”, the “apparent Kd” value amounted to 26.5 nM under setting [1] and 17.6 nM under setting [2].

For “CCCGACUAGAAGUCGGUACGGAGGAGAAGGCGCCUCCUGGGUCCACAUGAGGAUCACCCAUGUGGCGAGGAUAUCCUCAGUUUU”, the “apparent Kd” value reads like this: under setting [3], 14.2 nM; under setting [4], 74 nM.

For “AGAAAUUAGUGAGGAUAUGCAUAAUAUUUAGCUGCAGAAGGCACGGACCACAAGACAUGAGGAUCACCCAUGUGGAAUAUAGAU”, the “apparent Kd” value was found to be 20.1 nM under setting [3] and 23.4 nM under setting [4].

Regarding “GGGCUGCGACGCAGCCCAACAAAACAUGAGGAUCACCCAUGUCAGGAUAUACCGAUGCAGCAUCUGUAGAAGGGACAGAUCCAA”, the “apparent Kd” value was 90.4 nM under setting [3] and 92.4 nM under setting [4].

Regarding “UUUAACUGCUAGAAGGGUGACAUGAGGAUCACCCAUGUGCUAGGCGUGCAUAAGCACCCUUAGCCACAGGAUAUAGUAGUUGAC”, the “apparent Kd” value reads like this: under setting [1], 112 nM; under setting [2], 64.5 nM.

Regarding “GAUAGGACAGAGAAGGACGUGGCUAGAGAUACUAGCAUAAAGGUCCAAACAUGAGGAUCACCCAUGUAGGAUAUCUGUCCUAUC”, the “apparent Kd” value reads like this: under setting [3], 6.59 nM; under setting [4], 8.89 nM.

“GCACGAGACUAAGGAUAUGGUGUACCUACAUGUAACAUGAGGAUCACCCAUGUAGUAAGUAUGAUUCAGAAGGUAGAGACGUGC”: the “apparent Kd” value stood at 47.3 nM under setting [1] and 18.6 nM under setting [2].

Take “UAAUAAUAAUAAUAAUGCUGACAUACAUGAGGAUCACCCAUGUAGGAUAUCGUCAGGAAUACUGACGAGAAGGACAUAGUCAGC”: the “apparent Kd” value is, setting by setting: under setting [3], 15.4 nM; under setting [4], 17.4 nM.

Regarding “UCGGCGCGAGGAUAUGCGGUUGCUCCCUAGGGUCGGAGCGUACAUGAGGAUCACCCAUGUAGAAGGCGCGCCGC”, the “apparent Kd” value under setting [3] was 16.2 nM and the “apparent Kd” value under setting [4] amounted to 16.3 nM.

On to “AGCUGUGGCCGAGGAUAUACAUUCCUAAUCCAUUGCAAAUAGCGAUGGACAUGAGGAUCACCCAUGUAGAAGGCGGUCUCAGCA”, for which the “apparent Kd” value reads like this: under setting [3], 561 nM; under setting [4], 163 nM.

As for “AAGAAAGAAACAUAGGAUAUCAAGGAUAUAACAUGAGGAUCACCCAUGUAAAUACGAAAGUAUAAUGAGAAGGAUGGAUGAUCUUC”, the “apparent Kd” value is, setting by setting: under setting [1], 86.1 nM; under setting [2], 122 nM.

Regarding “GGAUGAUUAAUAGGAUAUUAUUUGUAAAAUGGUUAAGAAGGAUUAAUGAUUUAAACGACCAGAUACAUGAGGAUCACCCAUGUA”, the “apparent Kd” value is, setting by setting: under setting [1], 24.4 nM; under setting [2], 21.9 nM.

For the sequence “CUCAUCCUUACAGGCUGAGACAUGAGGAUCACCCAUGUAGGGAGAAGGGAGUUGGGCAUCUUGACUCAGGAUAUCCCGAAAGAC”, the “apparent Kd” value by setting is: under setting [1], 733 nM; under setting [2], 83.7 nM.

As to “AGAAUGGGCGAGAAGGGAGUACAUGAGGAUCACCCAUGUGGUUCAUGGUGCUCAGGAUAUCGAUAGACCAAGGAGAGCCUUUGG”, the “apparent Kd” value under setting [3] was 21.9 nM and the “apparent Kd” value under setting [4] came to 185 nM.

As to “UUGGACGUCGUAGGAUAUGUAGGAUACUCCUACAUGAGGAUCACCCAUGUUGACAUGGAAGAAGGACAGAAGGACGAUGUCCAU”, the “apparent Kd” value under setting [1] worked out at 753 nM and the “apparent Kd” value under setting [2] came to 50.5 nM.

For “CCCACGAAAGUCGAACGAUGAUGGAGAAGGACAAUAACAUGACAUGAGGAUCACCCAUGUGCCAUGUAGGAUAUCCAUCAUGGG”, the “apparent Kd” value runs as follows: under setting [3], 7.49 nM; under setting [4], 6.78 nM.

“CUGAGCUGAGGAUAUACAUGAGGAUCACCCAUGUGUUCCAGCUUGGGUACAGGCACAUGUAGAAGGCAGUUCGG”: the “apparent Kd” value was found to be 55.1 nM under setting [3] and 21.4 nM under setting [4].

In the case of “UUGGGCGUCGUAGGAUAUGUAGGAUAUUCCUACAUGAGGAUCACCCAUGUUGACAUGGAAGAAGGACAGAAGGACGAUGUCCAU”, the “apparent Kd” value under setting [1] was determined as 278 nM and the “apparent Kd” value under setting [2] was 4.67 nM.

In the case of “UUUUAACAUGAGGAUCACCCAUGUGAGGAUAUCGAAAUUUAUAUUAAUAUUAUUAUAUCGAGAAGGCACAUUUU”, the “apparent Kd” value runs as follows: under setting [3], 92.3 nM; under setting [4], 91.3 nM.

“CUGUGACGGUGCGCAUGUGGACGGAGAAGGCAGACAUGAGGAUCACCCAUGUGAGCCUGCUAUUCUGAGGAUAUCCGUUCGCAC”: the “apparent Kd” value under setting [3] was 31.8 nM and the “apparent Kd” value under setting [4] worked out at 192 nM.

Take “CCCACGAAAGUCGAACGAUGUAGCAGAAGGACAAUAACAUGACAUGAGGAUCACCCAUGUGCCAUGUAGGAUAUGCUACAUGGG”: the “apparent Kd” value turned out to be 8.24 nM under setting [3] and 7.14 nM under setting [4].

Take “GCUAGUAUUGCAGGAUAUUGUGAAUAAUUAUUUCAAGAAGGGCAUUACAUGAGGAUCACCCAUGUCAUCCUUUUGAAUACUAGC”: the “apparent Kd” value stood at 5.67 nM under setting [3] and 7.63 nM under setting [4].

For “AAGUCGAGUAAUAAAUAAGAUCUACAUGAGGAUCACCCAUGUAAGGAUAUGCAGUGGAAUACACUGCAGAAGGUACAUCUCGAC”, the “apparent Kd” value runs as follows: under setting [3], 14 nM; under setting [4], 35 nM.

In the case of “AGAUUCAUGGCCCGUUCGGGCUCACAUGAGGAUCACCCAUGUGAGGAUAUGAUGUACCUGAUUCAUCAGAAGGCGCAUGCGAAA”, the “apparent Kd” value was found to be 7.69 nM under setting [3] and 20.8 nM under setting [4].

Regarding “GAGUAGUCAAAAGGAUAUUGAUUAUUGUAGGAUCAAGAAGGUUUUAACAUGAGGAUCACCCAUGUAGGACUAUUCCUGUGUAUC”, the “apparent Kd” value is, setting by setting: under setting [1], 16.6 nM; under setting [2], 12.2 nM.

Consider “GCGUUGAACGAGAAGGCCAAUACAUGAGGAUCACCCAUGUUAAGAUGUUUUGGAGGAUAUCGUACGUCGUCUCAUGAGCAACGC”, for which the “apparent Kd” value is 6.21 nM under setting [3] and 7.03 nM under setting [4].

Take “UUCUUUACCUAGGAUAUCUUCGGUACGGUCCGGAGAGAAGGAGGUACAUGAGGAUCACCCAUGUCCCUCUGAAA”: the “apparent Kd” value by setting is: under setting [3], 12.6 nM; under setting [4], 13.6 nM.
